The test relates to P. aeruginosa MH602 lasB reporter strain (PlasB: gfp(ASV)). The test is described as follows: Quorum sensing inhibition assay, GFP fluorescence of lasB reporter strain. It is filed as cell-based, Pseudomonas aeruginosa. Conditions: for inhibition at 125 µM / inhibition at 250 µM / inhibition at 62.5 µM: Pseudomonas aeruginosa; for inhibition at 125 µM: read-out: Percentage inhibition of GFP fluorescence, 125 μM; for inhibition at 125 µM / inhibition at 250 µM / inhibition at 62.5 µM / Percentage inhibition of GFP fluorescence: ± standard deviation, NA: no activity; for inhibition at 250 µM: read-out: Percentage inhibition of GFP fluorescence, 250 μM; for inhibition at 62.5 µM: read-out: Percentage inhibition of GFP fluorescence, 62.5 μM; for Percentage inhibition of GFP fluorescence: 250 μM, 250 µM. In a few lines:
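The reporter is a chromosomal lasB promoter–gfp(ASV) fusion responsive to 3-oxododecanoyl-HSL. Cultures were grown overnight in LB10, then diluted 1:100 in ABT with 0.25% tryptone and 0.13% yeast extract plus ampicillin 100 µg mL⁻¹ and gentamicin 20 µg mL⁻¹. Test compound in DMSO was tested at 62.5, 125 or 250 µM, with 1% DMSO controls. Cultures were incubated at 37 °C and shaken briefly before each read. Fluorescence (ex 485/em 535 nm) and OD600 were read every 30 min for 20 h, in triplicate per experiment.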

As a reminder, the inhibition is the relative decrease from the control value, in per cent. In the case of `COc1ccc(-c2cn(CC(=O)Nc3nc4ccccc4[nH]3)nn2)cc1` [6n, N-(1H-Benzo[d]imidazol-2-yl)-2-(4-(4-methoxyphenyl)-1H-1,2,3-triazol-1-yl)acetamide], the inhibition at 125 µM amounted to 5.16 ± 16.6% and the inhibition at 250 µM came out at 20 ± 14%.

For the compound `O=C(Cn1cc(-c2ccc(C(F)(F)F)cc2)nn1)Nc1nc2ccccc2[nH]1` [6o, N-(1H-Benzo[d]imidazol-2-yl)-2-(4-(4-(trifluoromethyl)phenyl)-1H-1,2,3-triazol-1-yl)acetamide], the inhibition at 62.5 µM came out at 57.5 ± 7.73%, the inhibition at 125 µM is 59.9 ± 7.99% and the inhibition at 250 µM came out at 64.2 ± 7.3%.

`O=C(Cn1cc(-c2cccc([N+](=O)[O-])c2)nn1)Nc1nc2ccccc2[nH]1` [6q, N-(1H-Benzo[d]imidazol-2-yl)-2-(4-(3-nitrophenyl)-1H-1,2,3-triazol-1-yl)acetamide]: the inhibition at 62.5 µM is 28.2 ± 10.2%, the inhibition at 125 µM came to 36 ± 6.13% and the inhibition at 250 µM came out at 39.4 ± 5.14%.

Take `CCCc1cn(CC(=O)Nc2nc3cc(C)c(C)cc3[nH]2)nn1` [7a, N-(5,6-Dimethyl-1H-benzo[d]imidazol-2-yl)-2-(4-propyl-1H-1,2,3-triazol-1-yl)acetamide]: the inhibition at 62.5 µM was 19.9 ± 3.8%, the inhibition at 125 µM was 22.1 ± 14.7% and the inhibition at 250 µM came to 31.8 ± 11%.

For `CCCCCc1cn(CC(=O)Nc2nc3cc(C)c(C)cc3[nH]2)nn1` [7b, N-(5,6-Dimethyl-1H-benzo[d]imidazol-2-yl)-2-(4-pentyl-1H-1,2,3-triazol-1-yl)acetamide], the inhibition at 62.5 µM is 16.9 ± 5.74%, the inhibition at 125 µM came to 20.2 ± 11.5% and the inhibition at 250 µM was 26.6 ± 20.8%.

As to `CCCCCCCCCc1cn(CC(=O)Nc2nc3cc(C)c(C)cc3[nH]2)nn1` [7d, N-(5,6-Dimethyl-1H-benzo[d]imidazol-2-yl)-2-(4-nonyl-1H-1,2,3-triazol-1-yl)acetamide], the inhibition at 62.5 µM stood at 37.1 ± 7.75%, the inhibition at 125 µM was 41.6 ± 5.08% and the inhibition at 250 µM is 44.6 ± 3.87%.

Turning to `Cc1cc2nc(NC(=O)Cn3cc(CSc4nc5ccccc5[nH]4)nn3)[nH]c2cc1C` [7e, 2-(4-(((1H-Benzo[d]imidazol-2-yl)thio)methyl)-1H-1,2,3-triazol-1-yl)-N-(5,6-dimethyl-1H-benzo[d]imidazol-2-yl)acetamide], the inhibition at 62.5 µM was determined as 15.1 ± 9.82% and the inhibition at 250 µM is 16 ± 26.1%.

Take `Cc1cc2nc(NC(=O)Cn3cc(Cn4cc(Cl)ccc4=O)nn3)[nH]c2cc1C` [7f, 2-(4-((5-Chloro-2-oxopyridin-1(2H)-yl)methyl)-1H-1,2,3-triazol-1-yl)-N-(5,6-dimethyl-1H-benzo[d]imidazol-2-yl)acetamide]: the inhibition at 62.5 µM is 26.1 ± 7.69%, the inhibition at 125 µM was determined as 29 ± 13.6% and the inhibition at 250 µM stood at 36.8 ± 7.9%.

As to `Cc1cc2nc(NC(=O)Cn3cc(-c4ccccc4)nn3)[nH]c2cc1C` [7g, N-(5,6-Dimethyl-1H-benzo[d]imidazol-2-yl)-2-(4-phenyl-1H-1,2,3-triazol-1-yl)acetamide], the inhibition at 62.5 µM was found to be 28.5 ± 8.41%, the inhibition at 125 µM was found to be 29.9 ± 17.4% and the inhibition at 250 µM amounted to 47.6 ± 14.4%.

In the case of `Cc1cc2nc(NC(=O)Cn3cc(-c4ccc(Br)cc4)nn3)[nH]c2cc1C` [7h, 2-(4-(4-Bromophenyl)-1H-1,2,3-triazol-1-yl)-N-(5,6-dimethyl-1H-benzo[d]imidazol-2-yl)acetamide], the inhibition at 62.5 µM worked out at 31.2 ± 5.02%, the inhibition at 125 µM turned out to be 44.7 ± 14.3% and the inhibition at 250 µM worked out at 57.6 ± 7.43%.

As for `Cc1ccc(-c2cn(CC(=O)Nc3nc4cc(C)c(C)cc4[nH]3)nn2)cc1` [7i, N-(5,6-Dimethyl-1H-benzo[d]imidazol-2-yl)-2-(4-(p-tolyl)-1H-1,2,3-triazol-1-yl)acetamide], the inhibition at 125 µM amounted to 14.9 ± 8.82% and the inhibition at 250 µM was 50.7 ± 12.3%.

As for `Cc1cc2nc(NC(=O)Cn3cc(-c4ccc(O)cc4)nn3)[nH]c2cc1C` [7j, N-(5,6-Dimethyl-1H-benzo[d]imidazol-2-yl)-2-(4-(4-hydroxyphenyl)-1H-1,2,3-triazol-1-yl)acetamide], the “Percentage inhibition of GFP fluorescence” value came out at 44.73 ± 13.15%, the inhibition at 62.5 µM amounted to 17.6 ± 6.21%, the inhibition at 125 µM was determined as 24.2 ± 14.5% and the inhibition at 250 µM is more than 40%.

`COc1ccc(-c2cn(CC(=O)Nc3nc4cc(C)c(C)cc4[nH]3)nn2)cc1` [7k, N-(5,6-Dimethyl-1H-benzo[d]imidazol-2-yl)-2-(4-(4-methoxyphenyl)-1H-1,2,3-triazol-1-yl)acetamide]: the “Percentage inhibition of GFP fluorescence” value amounted to 40.82 ± 23.41%, the inhibition at 62.5 µM stood at 20.4 ± 2.59%, the inhibition at 125 µM was found to be 24.3 ± 23.3% and the inhibition at 250 µM is more than 40%.

As for `Cc1cc2nc(NC(=O)Cn3cc(-c4ccc(C(F)(F)F)cc4)nn3)[nH]c2cc1C` [7l, N-(5,6-Dimethyl-1H-benzo[d]imidazol-2-yl)-2-(4-(4-(trifluoromethyl)phenyl)-1H-1,2,3-triazol-1-yl)acetamide], the inhibition at 62.5 µM was determined as 36.1 ± 7.67%, the inhibition at 125 µM came out at 56.4 ± 5.85% and the inhibition at 250 µM was determined as 65.8 ± 1.91%.

Take `Cc1cc2nc(NC(=O)Cn3cc(-c4ccc([N+](=O)[O-])cc4)nn3)[nH]c2cc1C` [7m, N-(5,6-Dimethyl-1H-benzo[d]imidazol-2-yl)-2-(4-(4-nitrophenyl)-1H-1,2,3-triazol-1-yl)acetamide]: the inhibition at 62.5 µM amounted to 21 ± 10.3%, the inhibition at 125 µM amounted to 31.5 ± 16.2% and the inhibition at 250 µM came out at 53.9 ± 9.78%.

With `Cc1cc2nc(NC(=O)Cn3cc(-c4cccc([N+](=O)[O-])c4)nn3)[nH]c2cc1C` [7n, N-(5,6-Dimethyl-1H-benzo[d]imidazol-2-yl)-2-(4-(3-nitrophenyl)-1H-1,2,3-triazol-1-yl)acetamide], the inhibition at 62.5 µM is 34.2 ± 7.43%, the inhibition at 125 µM is 34.4 ± 14.1% and the inhibition at 250 µM was 46.7 ± 4.87%.

In the case of `O=C(CCc1cn(CC(=O)NC2CCCCC2)nn1)Nc1nc2ccccc2[nH]1` [10a, N-(1H-Benzo[d]imidazol-2-yl)-3-(1-(2-(cyclohexylamino)-2-oxoethyl)-1H-1,2,3-triazol-4-yl)propanamide], the inhibition at 62.5 µM turned out to be 38.4 ± 7.72%, the inhibition at 125 µM is 42.4 ± 8.46% and the inhibition at 250 µM was 47.4 ± 2.69%. The QSI activity (at 62.5–250 μM) is listed as 38–47%.

`O=C(Cn1cc(CCC(=O)Nc2nc3ccccc3[nH]2)nn1)Nc1ccccn1` [10b, N-(1H-Benzo[d]imidazol-2-yl)-3-(1-(2-oxo-2-(pyridin-2-ylamino)ethyl)-1H-1,2,3-triazol-4-yl)propanamide]: the inhibition at 62.5 µM was 4.4 ± 2.93%, the inhibition at 125 µM is 15.6 ± 7.17% and the inhibition at 250 µM was determined as 28.5 ± 17.5%.

Turning to `O=C(CCCc1cn(CC(=O)NC2CCCC2)nn1)Nc1nc2ccccc2[nH]1` [11a, N-(1H-Benzo[d]imidazol-2-yl)-4-(1-(2-(cyclopentylamino)-2-oxoethyl)-1H-1,2,3-triazol-4-yl)butanamide], the inhibition at 62.5 µM turned out to be 42.3 ± 10.3%, the inhibition at 125 µM was found to be 45.9 ± 8.18% and the inhibition at 250 µM was 51.2 ± 7.1%.

For `O=C(CCCc1cn(CC(=O)NC2CCCCC2)nn1)Nc1nc2ccccc2[nH]1` [11b, N-(1H-Benzo[d]imidazol-2-yl)-4-(1-(2-(cyclohexylamino)-2-oxoethyl)-1H-1,2,3-triazol-4-yl)butanamide], the inhibition at 250 µM is 12.9 ± 20.2%.

Source of the values: article PMC9071802 (RSC Advances, 2019).
